# Bioassay records from PubChem.
# An excerpt weighted towards active compounds, which were near 4.1% of everything screened.
# MC4R ag barr – agonists of human melanocortin 4 receptor (MC4R) beta-arrestin. activation, % at 8.9 µM. P32245. U2OS MC4R beta-arrestin complementation, luminescence; percent of melanotan II response, DMSO zero. 360,000 compounds, 0.98% hits;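 active means activation above a per-plate cutoff, the mean activation of sample wells on that plate plus 3 SD, cut at about 8% in these data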
# Target sequence (P32245 whole entry, looked up): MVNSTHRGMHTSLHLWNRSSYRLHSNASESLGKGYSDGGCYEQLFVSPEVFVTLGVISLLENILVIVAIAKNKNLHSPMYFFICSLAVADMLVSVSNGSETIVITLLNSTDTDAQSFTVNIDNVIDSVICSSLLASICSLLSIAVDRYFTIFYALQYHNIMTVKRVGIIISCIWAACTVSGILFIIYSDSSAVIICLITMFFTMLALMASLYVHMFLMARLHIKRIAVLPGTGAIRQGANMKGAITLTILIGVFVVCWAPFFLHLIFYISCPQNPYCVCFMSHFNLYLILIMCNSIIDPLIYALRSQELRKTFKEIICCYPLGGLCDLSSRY
# MC4R antag cAMP – blocks human MC4R cAMP signaling. AID 540295. 360,000 compounds, 0.48% hits. MC4R-expressing cells, MTII-stimulated cAMP, LANCE TR-FRET. P32245. inhibition, % at 6.5 µM;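 active means inhibition above its plate's cutoff, the mean of tested wells on that plate plus 3 SD, cut at about 29% in these data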;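 further: 0% = Melanotan II alone and 100% = Melanotan II plus saturating MCL0020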
#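 Test system: U2OS cells stably expressing human melanocortin 4 receptor (MC4R); also added: Melanotan II challenge; compound: 6.5 µM single dose; timing: 30-min compound preincubation, 1-h Melanotan II challenge, 1-h detection, room temperature; signal: Eu-cAMP/anti-cAMP TR-FRET, emission 671 nm; repeats: one well per compound, no replicates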
# MPTP block – inhibitors of mitochondrial permeability transition pore. 360,000 compounds, 1.4% hits. AID 602449. isolated mouse mitochondria, Ca2+ swelling absorbance, 30 min. inhibition, % at 10 µM;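 active means inhibition of 50% or more, scaled per plate between neutral and stimulator controls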;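 further: 0% = DMSO wells given calcium and 100% = 1 mM EGTA wells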
# SMARCA2 activ – activators of SMARCA2 function; activation, % at 9.1 µM; 370,000 compounds, 1% hits; MG213 cells, MMTV-luciferase reporter, dexamethasone, overnight; in the data active means activation above about 7.8%;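 further: 0% = vehicle wells and 100% = reference activator wells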
# ATG4B inhibitor – blocks human ATG4B protease cleavage of LC3 substrate; Q9Y4P1; ATG4B cleavage of LC3-PLA2, NBD-HPC fluorescence, 1 h; inhibition, % at 8.33 µM; 340,000 compounds, 0.51% hits; AID 504462; in the data active means inhibition above about 40%
# MC4R barr conf – human MC4R beta-arrestin agonism confirmation | shares compounds with MC4R ag barr | U2OS MC4R beta-arrestin recruitment, luminescence; scaled DMSO 0%, Melanotan II 100% | activation, % at 8.9 µM | 2,400 compounds, 31% hits | AID 602192;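 active means mean activation across replicates above the hit cutoff set in the earlier primary screen, cut at about 8% in these data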
# MOR DOR agonist – counter-screen for MC4R agonists: agonists of mu-delta opioid heterodimer; U2OS PathHunter beta-arrestin, beta-gal luminescence; percent of deltorphin B response, DMSO zero; activation, % at 9.2 µM; shares compounds with MC4R ag barr; AID 602194; 2,400 compounds, 5.8% hits;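 active means mean activation across replicates exceeds the hit threshold derived in the earlier primary screen, cut at about 18% in these data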;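 further: 100% = deltorphin B at 0.9 µM final and 0% = DMSO alone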
# Active calls of the source: *; / = no result given.
SMILES,MC4R ag barr,MC4R antag cAMP,MPTP block,SMARCA2 activ,ATG4B inhibitor,MC4R barr conf,MOR DOR agonist
CCOC(=O)c1c(NC(=O)CSc2nnc(C)c(=O)[nH]2)sc2c1CCCC2,-4,13,7,4,38,/,/
COc1cc(OC)cc(C(=O)OCC(=O)Nc2ccc(N3CCCCC3)cc2)c1,13*,-2,1,-2,-10,2,10
C/C(=N\NC(=O)C1COc2ccccc2O1)c1ccc(Cl)s1 (centres undefined),5,12,1,0,-8,/,/
COc1ccc(NC(=S)N/N=C/c2cccn2Cc2ccccc2F)cc1,10*,13,6,-1,8,0,7
CC(C)Oc1ccc(CNC(=S)Nc2ccccc2)cc1Cl,0,3,26,0,2,/,/
O=C(COC(=O)c1ccccc1Nc1ccccc1)Nc1ccccc1,15*,4,4,-1,2,3,8
O=C(CNCCC1=CCCCC1)Nc1ccc(N2CCCCCC2)cc1,13*,6,18,4,9,9.4*,16
COc1ccc(CN2C(C(=O)NCC(C)C)CSCCS2(=O)=O)cc1 (centres undefined),/,/,/,-3,/,/,/
Cc1cc(C)cc(NC(=O)Cc2ccc(-n3cccc3)cc2)c1,9.7*,9,3,-4,10,2,4
CC1(C(=O)NCC2CCCCC2)CCN1CCc1ccccc1 (centres undefined),6,16,2,-2,/,/,/
CCOc1cc(OCC)cc(C(=O)N2CCC[C@@H]2C(=O)N2CCC[C@@H]2C(=O)NCc2cccc(OC)c2)c1,/,/,/,-6,/,/,/
C=CCn1c(SCC(=O)Nc2ccccc2C)nc2sc(C)c(C)c2c1=O,24*,-3,1,-1,-6,0,6
C/C(=C\c1ccco1)C1C(C#N)=C(N)Oc2n[nH]c(-c3ccc(C)cc3)c21 (centres undefined),16*,10,4,-2,-4,23*,11
Nc1nc2c(ncn2[C@@H]2O[C@H](C(=O)N[C@@H](Cc3ccccc3)C(=O)NCc3ccc4c(c3)OCO4)[C@@H](O)[C@H]2O)c(=O)[nH]1,/,/,/,-5,/,/,/
Cc1ccc(Nc2c([N+](=O)[O-])c(=O)oc3ccccc23)cc1,0,-3,-2,-2,5,/,/
Cc1cccc(-c2n[nH]c(=S)n2/N=C/c2ccc(C)s2)c1,12*,5,2,3,11,0,4
Cc1[nH]nc2c1C(c1ccc(Br)cc1)N(Cc1ccccc1)C2=O (centres undefined),/,/,/,0,/,/,/
O=C(Nc1ccc2c(c1)OCO2)c1cc(-c2ccccc2Cl)on1,32*,-5,0,4,18,2,4
COc1ccccc1CCn1cnc(-c2cccc(F)c2)c1C(C)C,/,/,/,-7,/,/,/
CCc1ccc(NC(=O)c2ccc3c(c2)C(=O)N(Cc2ccco2)C3=O)cc1,11*,-10,-2,1,2,6,3
COc1ccc(-c2cn3cccnc3n2)cc1Br,0,-1,1,2,-6,/,/
Cc1ccc(/C=C/C(=O)Nc2cc(C)on2)cc1,19*,5,0,5,6,2,6
CC(C)N(C(=O)COC(=O)c1ccccc1C(=O)c1ccc(Cl)c([N+](=O)[O-])c1)C(C)C,-5,19,0,1,5,/,/
CCCc1c(C(=O)N/N=C/c2cccc3ccccc23)nnn1-c1nonc1N,17*,12,1,-2,5,1,3
COC(=O)CC#C[C@H](C)[C@@H](NS(C)(=O)=O)C(C)(C)COCc1ccccc1,/,/,/,-1,/,/,/
SMILES,MC4R ag barr,MC4R antag cAMP,MPTP block,SMARCA2 activ,ATG4B inhibitor,MC4R barr conf,MOR DOR agonist
COc1ccc(C(C(=O)N(C)C2CCCC2)N(Cc2ccc(F)cc2)C(=O)c2csc(N3CCOCC3)n2)cc1OC (centres undefined),/,/,/,-1,/,/,/
CC(C)NC(=O)c1ccccc1-c1ccccc1,1,1,1,-1,5,/,/
O=C(Cc1csc(-c2ccccc2)n1)Nc1ccc(C(F)(F)F)cc1,14*,4,30,2,10,4,11
CCOc1ccc(C=NNc2ccc(S(=O)(=O)Nc3ccccc3C(=O)O)cc2[N+](=O)[O-])cc1OC,-2,-3,9,/,7,/,/
O=C1[C@H]2[C@H](C=CC[C@H]2C(=O)N2CCN(c3ccccc3)CC2)CCN1Cc1ccc(Cl)c(Cl)c1,69*,15,-1,-1,-10,15*,4
Cc1ccccc1OCC(=O)Nc1cccc2nsnc12,11*,3,-2,3,-6,0,3
CCOC(=O)[C@]12CCCC3=C1N(CCC3)C(=O)[C@@H](CC(=O)N1CCOCC1)C2,/,/,/,0,/,/,/
O=C(c1cnc2ccc3ccccc3c2c1)c1cc(F)ccc1O,22*,8,15,-3,9,-4,5
CCc1cc2ccccc2nc1SCC(=O)N1CCN(C(=O)c2ccco2)CC1,-3,0,-4,1,-3,/,/
N#Cc1c(-c2ccccc2)nc(SCC(=O)N(c2ccccc2)c2ccccc2)[nH]c1=O,-1,18,7,-2,13,/,/
COc1cccc(-c2nc(NCc3ccccc3)c3ccccc3n2)c1O,18*,0,4,-2,-10,3,5
Fc1cccc(CCN2CCNC[C@@H]2Cc2ccccc2)c1,4,12,22,1,6,/,/
COC(=O)[C@@]12C[C@@H](CC(=O)N3CCC(c4ccccc4)CC3)C(=O)N(Cc3cccc4ccccc34)C1=CCC(C)(C)C2,/,/,0,-1,/,/,/
Cc1ccc2c(c1)c1c(n2CC(O)CNC(CO)(CO)CO)CCCC1 (centres undefined),-1,8,-2,0,1,/,/
S=c1[nH]nc(C2CC2c2ccc(Cl)cc2)n1-c1ccc(Cl)cc1 (centres undefined),11*,1,2,-1,-6,4,7
CC(C)c1[nH]nc2c1C(c1ccc3c(c1)OCO3)NC2=O (centres undefined),/,/,/,0,/,/,/
O=C(Nc1ccc2c(c1)OCO2)c1cc2n(n1)C(C(F)(F)F)CC(c1ccccc1)N2 (centres undefined),15*,-2,2,-2,-2,3,6
Oc1[nH]c2ccccc2c1N=Nc1nc2ccccc2s1,-2,-1,5,-1,-5,/,/
COc1cc(COc2ccc(-c3nnco3)cc2)ccc1OC(F)F,12*,2,-1,3,0,7,8
COCc1c(C(=O)OCC(=O)NCCc2ccc(S(N)(=O)=O)cc2)oc2ccccc12,-2,5,1,0,-3,/,/
